What was measured:
MCF7 [1] = assay: Ratio of cytotoxic activity against human MCF-7 cells to that of antiplasmodial activity against Plasmodium falciparum FcB1; assay type: functional
Summary of the method: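 Cytotoxic activity on the MCF7 human tumour line divided by antiplasmodial activity on P. falciparum FcB1.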

Plasmodium falciparum [2] = assay: Antiplasmodial activity for Plasmodium falciparum FcB1; assay type: functional
Summary of the method: (§1)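 Tested against P. falciparum strains FcB1 and F32, with chloroquine as the positive control. Values are means ± SD from independent experiments.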

Leishmania amazonensis [3] = assay: Antileishmanial activity against leishmania amazonensis axenic amastigotes stage; assay type: functional
MCF7 [4] = assay: Cytotoxic activity against human MCF-7 cells; assay type: cell-based
Plasmodium falciparum [5] = assay: Antiplasmodial activity for Plasmodium falciparum F32; assay type: functional; summary of the method: as §1
Leishmania amazonensis [6] = assay: Antileishmanial activity against leishmania amazonensis promastigotes stage; assay type: functional

C=C/C(C)=C/C[C@]1(C)[C@H](C)C[C@H](OC)[C@@]2(C=O)C(C=O)=C[C@H](OC(=O)C(C)CC)C[C@@H]12 (some centres not stated)
Ratio (MCF7 [1]): 2.7 | Activity (Plasmodium falciparum [2]): 3.79 µM | Activity (Leishmania amazonensis [3]): 30.3 µM | Activity (MCF7 [4]): 9.6 µM | Activity (Plasmodium falciparum [5]): 6.04 µM | Activity (Leishmania amazonensis [6]): 50.9 µM

C=C/C(C)=C/C[C@]1(C)[C@H](C)C[C@H](O)[C@@]23C(=C[C@H](OC(=O)C(C)CC)C[C@@H]12)C(OC(C)=O)OC3OC(C)=O (some centres not stated)
Ratio (MCF7 [1]): 2.2 | Activity (Plasmodium falciparum [2]): 0.54 µM | Activity (Leishmania amazonensis [3]): 5.98 µM | Activity (MCF7 [4]): 1.54 µM | Activity (Plasmodium falciparum [5]): 0.62 µM | Activity (Leishmania amazonensis [6]): 11.1 µM

C=C/C(C)=C/C[C@]1(C)[C@H](C)C[C@H](OC)[C@@]23C(=C[C@H](OC(=O)C(C)CC)C[C@@H]12)C(OC(C)=O)OC3OC(C)=O (some centres not stated)
Ratio (MCF7 [1]): 6.8 | Activity (Plasmodium falciparum [2]): 0.66 µM | Activity (Leishmania amazonensis [3]): 47.4 µM | Activity (MCF7 [4]): 4.38 µM | Activity (Plasmodium falciparum [5]): 0.58 µM | Activity (Leishmania amazonensis [6]): 10.9 µM

C=C/C(C)=C/C[C@]1(C)[C@H](C)C[C@H](O)[C@@]23C(=C[C@@H](OC(=O)C(C)CC)C[C@@H]12)C(OC(C)=O)OC3OC(C)=O (some centres not stated)
Ratio (MCF7 [1]): 1.3 | Activity (Plasmodium falciparum [2]): 0.59 µM | Activity (Leishmania amazonensis [3]): 10.5 µM | Activity (MCF7 [4]): 0.85 µM | Activity (Plasmodium falciparum [5]): 0.57 µM | Activity (Leishmania amazonensis [6]): 11 µM

C=C/C(C)=C/C[C@]1(C)[C@H](C)C[C@H](OC(=O)c2ccccc2)[C@@]23C(=C[C@H](OC(=O)C(C)CC)C[C@@H]12)C(OC(C)=O)OC3OC(C)=O (some centres not stated)
Ratio (MCF7 [1]): 4.6 | Activity (Plasmodium falciparum [2]): 5.35 µM | Activity (Leishmania amazonensis [3]): >200 µM | Activity (MCF7 [4]): 27.3 µM | Activity (Plasmodium falciparum [5]): 4.66 µM | Activity (Leishmania amazonensis [6]): >200 µM

CCCCCCCC/C=C\CCCCCC[C@@H]1C(=O)O[C@@H](C)[C@H]1O
Ratio (MCF7 [1]): 2.1 | Activity (Plasmodium falciparum [2]): 27.5 µM | Activity (Leishmania amazonensis [3]): 129 µM | Activity (MCF7 [4]): 65.9 µM | Activity (Plasmodium falciparum [5]): 57.6 µM | Activity (Leishmania amazonensis [6]): 111 µM

C=C/C(C)=C/C[C@]1(C)[C@H](C)C[C@H](OC(=O)c2ccccc2)[C@@]23C(=C[C@H](OC(=O)C(C)C)C[C@@H]12)C(OC(C)=O)OC3OC(C)=O (some centres not stated)
Ratio (MCF7 [1]): 3.1 | Activity (Plasmodium falciparum [2]): 6.08 µM | Activity (Leishmania amazonensis [3]): >200 µM | Activity (MCF7 [4]): 17.8 µM | Activity (Plasmodium falciparum [5]): 4.44 µM | Activity (Leishmania amazonensis [6]): >200 µM

C[C@@H]1[C@H](O)[C@@H](C)/C=C/C=C/C=C/C=C/C=C/C=C/C=C/[C@H](O[C@@H]2O[C@H](C)[C@@H](O)[C@H](N)[C@@H]2O)C[C@@H]2O[C@](O)(C[C@@H](O)C[C@@H](O)[C@H](O)CC[C@@H](O)C[C@@H](O)CC(=O)O[C@H]1C)C[C@H](O)[C@H]2C(=O)O [AMPHOTERICIN B]
Activity (Leishmania amazonensis [3]): 0.3 µM | Activity (Leishmania amazonensis [6]): 0.3 µM

CCN(CC)CCCC(C)Nc1ccnc2cc(Cl)ccc12 (configuration not stated) [CHLOROQUINE]
Activity (Plasmodium falciparum [2]): 0.145 µM | Activity (Plasmodium falciparum [5]): 0.06 µM

COc1cccc2c1C(=O)c1c(O)c3c(c(O)c1C2=O)C[C@@](O)(C(=O)CO)C[C@@H]3O[C@H]1C[C@H](N)[C@H](O)[C@H](C)O1 [DOXORUBICIN]
Activity (MCF7 [4]): 0.4 µM
